Measurements taken from ChEMBL document CHEMBL4627259, “Discovery of LY3325656: A GPR142 agonist suitable for clinical testing in human” (Bioorg Med Chem Lett, 2020).

Key:
[1] = target: T1, Probable G-protein coupled receptor 142 (Homo sapiens, UniProt Q7Z601); assay: Agonist activity at human GPR142 receptor expressed in HEK293 cells assessed as accumulation of inositol phosphate incubated for 1 hr followed by IP1-d2 addition by HTRF assay; assay type: functional, cell-based
T1 sequence (Q7Z601 whole entry): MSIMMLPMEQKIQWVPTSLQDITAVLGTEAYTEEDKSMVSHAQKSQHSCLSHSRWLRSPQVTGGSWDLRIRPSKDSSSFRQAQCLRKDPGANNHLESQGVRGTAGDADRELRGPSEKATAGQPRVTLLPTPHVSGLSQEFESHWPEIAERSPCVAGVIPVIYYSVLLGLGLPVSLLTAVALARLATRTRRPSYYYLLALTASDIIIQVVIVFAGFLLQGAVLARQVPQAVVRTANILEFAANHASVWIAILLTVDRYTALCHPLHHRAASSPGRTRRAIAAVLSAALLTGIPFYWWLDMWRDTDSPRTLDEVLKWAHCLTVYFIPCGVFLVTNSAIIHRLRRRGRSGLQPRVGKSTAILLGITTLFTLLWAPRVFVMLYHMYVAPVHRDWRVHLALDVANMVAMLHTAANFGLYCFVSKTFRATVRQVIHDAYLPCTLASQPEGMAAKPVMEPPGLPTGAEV
Method in brief: (§1)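 HEK293 cells stably expressing human GPR142 (DMEM, 10% FBS, 800 ug/mL G418, 37 °C, 5% CO2), seeded 5000 cells/well and left 18 h to attach. Compounds added at 30 uM to 1 nM, 1 h incubation in HBSS (+Ca, +Mg), 0.1% BSA, 50 mM LiCl, 20 mM HEPES pH 7.2. IP-1 HTRF read-out: IP1-d2 then cryptate, 1 h at 25 °C, 665/620 nm ratio converted via IP-1 standard curve; EC50 by 4-parameter logistic fit.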

[2] = target: T2, Probable G-protein coupled receptor 142 (Homo sapiens) (UniProt Q7Z601); assay: Agonist activity at human GPR142 receptor expressed in HEK293 cells assessed as accumulation of inositol phosphate at 30 uM to 1 nM incubated for 1 hr followed by IP1-d2 addition by HTRF assay relative to control; assay type: functional, cell-based; method in brief: as §1
T2 sequence (whole entry): T1 sequence (Q7Z601 whole entry)

[3] = Drug metabolism in mouse microsomes assessed as drug turnover at 20 uM measured after 30 mins by LCMS analysis; assay type: ADME, Microsome; settings: read-out: Drug metabolism
Method in brief: (§2)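 High-throughput microsomal stability: compound at 20 uM incubated with mouse, rat, dog or human liver microsomes at 37 °C; percent parent remaining measured after 30 min and reported as % turnover.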

[4] = Drug metabolism in rat microsomes assessed as drug turnover at 20 uM measured after 30 mins by LCMS analysis; assay type: ADME, Microsome; settings: read-out: Drug metabolism; method in brief: as §2
[5] = Drug metabolism in dog microsomes assessed as drug turnover at 20 uM measured after 30 mins by LCMS analysis; assay type: ADME, Canis lupus familiaris, Microsome; settings: read-out: Drug metabolism; method in brief: as §2
[6] = Drug metabolism in human microsomes assessed as drug turnover at 20 uM measured after 30 mins by LCMS analysis; assay type: ADME, Microsome; settings: read-out: Drug metabolism; method in brief: as §2
[7] = Clearance in rat at 1 mg/kg, iv or 10 mg/kg, po; assay type: ADME, organism-based; settings: in vivo
[8] = Volume of distribution at steady state in rat at 1 mg/kg, iv or 10 mg/kg, po; assay type: ADME, organism-based; settings: in vivo, read-out: Vdss
[9] = Oral bioavailability in rat at 10 mg/kg; assay type: ADME, organism-based; settings: in vivo
[10] = Clearance in dog at 1 mg/kg, iv or 5 mg/kg, po; assay type: ADME, organism-based, Canis lupus familiaris; settings: in vivo
[11] = Volume of distribution at steady state in dog at 1 mg/kg, iv or 5 mg/kg, po; assay type: ADME, organism-based, Canis lupus familiaris; settings: in vivo, read-out: Vdss
[12] = Oral bioavailability in dog at 5 mg/kg; assay type: ADME, organism-based, Canis lupus familiaris; settings: in vivo
[13] = target: CYP3A4 (Homo sapiens, UniProt P08684); assay: Inhibition of CYP3A4 (unknown origin) at 10 uM relative to control; assay type: ADME
Chain of CYP3A4 (P08684 whole entry): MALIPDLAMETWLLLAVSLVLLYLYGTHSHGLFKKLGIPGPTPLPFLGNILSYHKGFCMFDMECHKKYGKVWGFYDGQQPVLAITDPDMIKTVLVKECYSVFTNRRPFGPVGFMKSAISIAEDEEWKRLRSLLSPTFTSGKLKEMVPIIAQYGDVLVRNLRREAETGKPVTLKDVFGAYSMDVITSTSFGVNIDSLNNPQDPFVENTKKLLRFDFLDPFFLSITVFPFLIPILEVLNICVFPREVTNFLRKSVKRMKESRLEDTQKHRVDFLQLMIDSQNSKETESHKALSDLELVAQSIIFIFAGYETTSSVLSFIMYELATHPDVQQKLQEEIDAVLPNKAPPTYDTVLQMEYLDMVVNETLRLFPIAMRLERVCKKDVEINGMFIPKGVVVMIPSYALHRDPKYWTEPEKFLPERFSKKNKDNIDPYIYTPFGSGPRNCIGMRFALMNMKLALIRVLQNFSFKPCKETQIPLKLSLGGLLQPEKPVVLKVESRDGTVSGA

[14] = target: CYP2C9 (Homo sapiens, UniProt P11712); assay: Inhibition of CYP2C9 (unknown origin) at 10 uM relative to control; assay type: ADME
Chain of CYP2C9 (P11712 whole entry): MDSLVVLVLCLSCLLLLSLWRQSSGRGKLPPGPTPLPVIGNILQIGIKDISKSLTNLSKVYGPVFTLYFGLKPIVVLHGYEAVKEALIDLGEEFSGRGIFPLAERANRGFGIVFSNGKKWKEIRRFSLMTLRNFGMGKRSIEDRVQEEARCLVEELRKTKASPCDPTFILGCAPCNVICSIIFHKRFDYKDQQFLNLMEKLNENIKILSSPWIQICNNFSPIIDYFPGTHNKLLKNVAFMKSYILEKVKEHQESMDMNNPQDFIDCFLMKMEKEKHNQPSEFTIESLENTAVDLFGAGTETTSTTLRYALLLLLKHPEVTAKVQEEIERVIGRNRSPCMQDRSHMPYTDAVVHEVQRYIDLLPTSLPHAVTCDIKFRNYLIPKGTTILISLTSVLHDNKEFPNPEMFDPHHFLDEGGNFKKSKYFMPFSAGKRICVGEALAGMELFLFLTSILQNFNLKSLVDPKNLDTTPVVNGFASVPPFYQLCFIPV

[15] = target: CYP2D6 (Homo sapiens, UniProt P10635); assay: Inhibition of CYP2D6 (unknown origin) at 10 uM relative to control; assay type: ADME
Chain of CYP2D6 (P10635 whole entry): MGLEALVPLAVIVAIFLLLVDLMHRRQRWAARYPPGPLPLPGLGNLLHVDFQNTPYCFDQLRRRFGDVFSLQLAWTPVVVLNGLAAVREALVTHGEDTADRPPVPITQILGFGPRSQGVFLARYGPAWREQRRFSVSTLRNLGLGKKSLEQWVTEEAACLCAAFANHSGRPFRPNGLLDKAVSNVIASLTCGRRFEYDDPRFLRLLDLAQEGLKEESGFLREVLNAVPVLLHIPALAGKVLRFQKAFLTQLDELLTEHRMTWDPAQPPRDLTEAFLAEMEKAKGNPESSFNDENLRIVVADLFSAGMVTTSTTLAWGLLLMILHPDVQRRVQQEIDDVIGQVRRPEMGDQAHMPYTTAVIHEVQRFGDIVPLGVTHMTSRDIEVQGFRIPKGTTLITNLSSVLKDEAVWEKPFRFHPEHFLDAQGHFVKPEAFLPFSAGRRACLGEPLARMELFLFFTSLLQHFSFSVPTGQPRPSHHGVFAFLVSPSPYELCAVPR

Row | SMILES | EC50 [1] [µM] | Emax [2] [%] | metabolised at 0.5 h, 20 µM [3] [%] | metabolised at 0.5 h, 20 µM [4] [%] | metabolised at 0.5 h, 20 µM [5] [%] | metabolised at 0.5 h, 20 µM [6] [%] | clearance [7] [mL/min/kg] | Vd [8] [L/kg] | bioavailability [9] [%] | clearance [10] [mL/min/kg] | Vd [11] [L/kg] | bioavailability [12] [%] | inhibition at 10 µM [13] [%] | inhibition at 10 µM [14] [%] | inhibition at 10 µM [15] [%]
1 | Cc1ncn(CC2CN(C)C2)c1NC(=O)[C@H]1CCC[C@@H](N(C)C(=O)c2cccc(C(F)(F)F)c2)C1 | 0.147 | 103 | 38 | 29 | 24 | 20 | – | – | – | – | – | – | – | – | –
2 | Cc1ncn(CC#N)c1NC(=O)[C@H]1CCC[C@@H](N(C)C(=O)c2cccc(C(F)(F)F)c2)C1 | 0.093 | 96 | 56 | 21 | 6 | 26 | – | – | – | – | – | – | – | – | –
3 | Cc1ncn(C)c1NC(=O)[C@H]1CCC[C@@H](N(C)C(=O)c2cccc(OC(F)(F)F)c2)C1 | 0.071 | 104 | 90 | 37 | 40 | 42 | – | – | – | – | – | – | – | – | –
4 | Cc1ncn(C)c1-c1nnc([C@@H]2C[C@H](N(C)C(=O)c3cccc(Cl)c3)CCO2)[nH]1 | – | – | 17 | 15 | 16 | 7 | – | – | – | – | – | – | – | – | –
5 | Cc1ncn(CC(F)F)c1NC(=O)[C@H]1CCC[C@@H](N(C)C(=O)c2cccc(Cl)c2)C1 | 0.104 | 99 | 54 | 79 | 19 | 51 | – | – | – | – | – | – | – | – | –
6 | CN(C(=O)c1cccc(Cl)c1)[C@@H]1CCO[C@H](c2nnc(-c3cnc4ccccn34)[nH]2)C1 | 0.035 | 102 | 66 | 23 | 46 | 29 | – | – | – | – | – | – | – | – | –
7 | Cc1ncn(CCN2CCOCC2)c1NC(=O)[C@H]1CCC[C@@H](N(C)C(=O)c2cccc(C(F)(F)F)c2)C1 | 0.051 | 97 | 67 | 63 | 19 | 38 | – | – | – | – | – | – | – | – | –
8 | Cc1ncn(CC(F)(F)F)c1NC(=O)[C@H]1CCC[C@@H](N(C)C(=O)c2cccc(OC(F)(F)F)c2)C1 | 0.11 | 114 | 86 | 56 | 51 | 76 | – | – | – | – | – | – | – | – | –
9 | Cc1ncn(CC2CC2)c1NC(=O)[C@H]1CCC[C@@H](N(C)C(=O)c2cccc(C(F)(F)F)c2)C1 | 0.052 | 118 | 97 | 88 | 66 | 72 | – | – | – | – | – | – | – | – | –
10 | Cc1ncn(CC(F)F)c1NC(=O)[C@H]1CCC[C@@H](N(C)C(=O)c2cccc(C(F)(F)F)c2)C1 | 0.063 | 105 | 64 | 59 | 38 | 58 | – | – | – | – | – | – | – | – | –
11 | Cc1ncn(CC(F)(F)F)c1NC(=O)[C@H]1CCC[C@@H](N(C)C(=O)c2cccc(C(F)(F)F)c2)C1 | 0.081 | 114 | 67 | 59 | 38 | 62 | – | – | – | – | – | – | – | – | –

Now from value to compound:

Row | EC50 [1] [µM] | Emax [2] [%] | metabolised at 0.5 h, 20 µM [3] [%] | metabolised at 0.5 h, 20 µM [4] [%] | metabolised at 0.5 h, 20 µM [5] [%] | metabolised at 0.5 h, 20 µM [6] [%] | clearance [7] [mL/min/kg] | Vd [8] [L/kg] | bioavailability [9] [%] | clearance [10] [mL/min/kg] | Vd [11] [L/kg] | bioavailability [12] [%] | inhibition at 10 µM [13] [%] | inhibition at 10 µM [14] [%] | inhibition at 10 µM [15] [%] | SMILES
12 | 0.016 | 121 | 46 | 13 | 48 | 82 | – | – | – | – | – | – | – | – | – | Cc1ncn(C2CCC2)c1-c1nnc([C@@H]2C[C@H](N(C)C(=O)c3cccc(C(F)(F)F)c3)CCO2)[nH]1
13 | 0.102 | 108 | 27 | 28 | 17 | 12 | – | – | – | – | – | – | – | – | – | CN(C(=O)c1cccc(C(F)(F)F)c1)[C@@H]1CCO[C@H](c2nnc(-c3cnc4n3CCOC4)[nH]2)C1
14 | 0.031 | 115 | 76 | 52 | 33 | 48 | – | – | – | – | – | – | – | – | – | Cc1ncn(C(C)C)c1NC(=O)[C@H]1CCC[C@@H](N(C)C(=O)c2cccc(C(F)(F)F)c2)C1
15 | 0.014 | 123 | 83 | 64 | 63 | 69 | – | – | – | – | – | – | – | – | – | Cc1ncn(CC2CC2)c1-c1nnc([C@@H]2C[C@H](N(C)C(=O)c3cccc(C(F)(F)F)c3)CCO2)[nH]1
16 | 0.053 | 107 | 39 | 16 | 7 | 18 | – | – | – | – | – | – | – | – | – | CN(C(=O)c1cccc(C(F)(F)F)c1)[C@@H]1CCO[C@H](c2nnc(-c3cnc4n3CCC4)[nH]2)C1
17 | 0.014 | 111 | 39 | 55 | 33 | 26 | 40.1 | 1 | 29 | 8.8 | 0.9 | 86 | 3.3 | 0 | 0 | Cc1ncn(C)c1-c1nnc([C@H]2CCC[C@@H](N(C)C(=O)c3cccc(Cl)c3)C2)[nH]1
18 | 0.076 | 101 | 36 | 36 | 9 | 13 | – | – | – | – | – | – | – | – | – | Cc1nc[nH]c1-c1nnc([C@H]2CCC[C@@H](N(C)C(=O)c3cccc(C(F)(F)F)c3)C2)[nH]1
19 | 0.041 | 109 | 82 | 67 | 83 | 90 | – | – | – | – | – | – | – | – | – | Cc1ncn(CC(F)F)c1-c1nnc([C@H]2CCC[C@@H](N(C)C(=O)c3cccc(C(F)(F)F)c3)C2)[nH]1
20 | – | – | 39 | 14 | 16 | 10 | – | – | – | – | – | – | – | – | – | Cc1ncn(C)c1-c1nnc([C@@H]2C[C@H](N(C)C(=O)c3cccc(OC(F)(F)F)c3)CCO2)[nH]1
21 | 0.011 | 117 | 64 | 43 | 46 | 67 | – | – | – | – | – | – | – | – | – | Cc1ncn(C)c1-c1nnc([C@H]2CCC[C@@H](N(C)C(=O)c3cccc(C(F)(F)F)c3)C2)[nH]1
22 | 0.032 | 102 | 70 | 80 | 52 | 84 | – | – | – | – | – | – | – | – | – | CN(C(=O)c1cccc(C(F)(F)F)c1)[C@@H]1CCC[C@H](c2nnc(-c3cnc4n3CCOC4)[nH]2)C1
23 | 0.046 | 98 | 53 | 41 | 22 | 69 | – | – | – | – | – | – | – | – | – | Cc1ncc(-c2nnc([C@H]3CCC[C@@H](N(C)C(=O)c4cccc(C(F)(F)F)c4)C3)[nH]2)n1C
